Measurements as given in paper PMC9798253 (Protein Science : A Publication of the Protein Society, 2023).

Experiments:
[1] = system: GST-tagged TRD domain of MECP2 (170–325 of NP_004983); experiment: Peptide SPOT array binding of ADD peptides to GST-TRD; settings: 25 nM GST-TRD; 1 h; ECL detection (anti-GST)
Method in brief: (§1)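 The cellulose-bound peptide arrays included alanine-substituted variants. Purified protein was applied for 1 h. Detection used anti-GST (1:12,000) or anti-MBP (1:10,000) for 1 h, then HRP secondary for 1 h.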

[2] = system: GST-TRD (TRD domain of MECP2); experiment: GST-pulldown of MBP-ADD; type: binding; settings: 1 μg each protein; 25 mM Tris/HCl pH 8, 200 mM KCl; 1 h, 6°C; SDS-PAGE
[3] = system: ADD D529A/D530A/D531A triple mutant; experiment: Peptide SPOT array binding of TRD peptides to ADD triple mutant; design: species or system human; settings: 25 nM ADD mutant; 1 h; ECL detection
Method in brief: as §1

Substance | TRD binding of ADD peptides on SPOT array [1] | other results
ADD 496–510: ADD surface peptide on SPOT array, WT sequence | showed TRD binding with the WT sequence | –
MBP-ADD: ADD domain of DNMT3A (476–614 of Q9Y6K1) as maltose‐binding protein (MBP) fusion | – | pulldown of MBP-ADD by GST-TRD [2]: strong and specific pulldown
ADD 592–606: ADD surface peptide on SPOT array, WT sequence | showed TRD binding with the WT sequence | –
ADD 522–536: ADD surface peptide on SPOT array, WT sequence | showed TRD binding with the WT sequence | –
TRD residues 214–228: 15mer SPOT peptide, TRD residues E214‐T228, WT peptide (EKSPGKLLVKMPFQT) | – | binding of ADD D529A/D530A/D531A triple mutant to TRD peptide on SPOT array [3]: Binding was lost
